Measurements taken from ChEMBL document CHEMBL3865827, “A novel class of ethacrynic acid derivatives as promising drug-like potent generation of anticancer agents with established mechanism of action” (Eur J Med Chem, 2016).
The source made the active and inactive calls. The calls are words filed in the database; no cut-off is given here.

Legend:
[1] = Antiproliferative activity against human KB cells after 24 to 72 hrs by MTS assay; format: functional, cell-based
How it was run: (§1)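 Cells plated, then dosed 24 h later with compounds in DMSO (1% final; controls DMSO alone), exposed 24 or 72 h. Proliferation inhibition measured as previously reported (MTS/NADH reagent). IC50 from duplicate experiments over 0.5 nM–100 µM. KB grown in D-MEM with 10% fetal calf serum, penicillin, streptomycin, fungizone, 5% CO2; other lines in complete RPMI. EPC are quiescent Cyprinus carpio endothelial progenitor cells.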

[2] = Antiproliferative activity against human HL60 cells after 24 to 72 hrs by MTS assay; format: functional, cell-based; details: HL-60; how it was run: as §1
KB [3] = experiment: Selectivity index, ratio of IC50 for Cyprinus carpio EPC to IC50 for human KB cells
HL-60 [4] = experiment: Selectivity index, ratio of IC50 for Cyprinus carpio EPC to IC50 for human HL60 cells
[5] = Antiproliferative activity against Cyprinus carpio EPC after 24 to 72 hrs by MTS assay
[6] = Antiproliferative activity against human MCF7 cells after 24 to 72 hrs by MTS assay; format: functional, cell-based
[7] = Antiproliferative activity against human HCT116 cells after 24 to 72 hrs by MTS assay; format: functional, cell-based; details: HCT-116
[8] = Antiproliferative activity against human PC3 cells after 24 to 72 hrs by MTS assay; format: functional, cell-based; details: PC-3
[9] = Antiproliferative activity against human SKOV3 cells after 24 to 72 hrs by MTS assay; format: functional, cell-based; details: SK-OV-3
[10] = Antiproliferative activity against human OVCAR8 cells after 24 to 72 hrs by MTS assay; format: functional, cell-based; details: OVCAR-8
HCT-116 = experiment: Induction of necrosis in human HCT116 cells assessed as increase in LDH release at 7 uM after 24 to 48 hrs by fluorescence assay; format: functional, cell-based
MRC5 = experiment: Induction of necrosis in human MRC5 SV2 cells assessed as increase in LDH release at 7 uM after 24 to 48 hrs by fluorescence assay; format: functional, cell-based
[11] = Cell cycle arrest in human HL60 cells assessed as accumulation at G0/G1 phase at 2.5 uM after 24 hrs by propidium iodide-staining based FACS analysis (reference value: 43.5 %); format: functional; details: HL-60
How it was run: (§2)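 HL60 cells, 25,000 per well, exposed 24 and 48 h to 2.5 µM compounds; controls DMSO (1% final). Propidium iodide staining, flow cytometry; fractions in sub-G1, G0/G1, S and G2/M quantified.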

[12] = Cell cycle arrest in human HL60 cells assessed as accumulation at S phase at 2.5 uM after 24 hrs by propidium iodide-staining based FACS analysis (reference value: 48.9 %); format: functional; details: HL-60; how it was run: as §2
[13] = Cell cycle arrest in human HL60 cells assessed as accumulation at G2/M phase at 2.5 uM after 24 hrs by propidium iodide-staining based FACS analysis (reference value: 5.1 %); format: functional; details: HL-60; how it was run: as §2
[14] = Cell cycle arrest in human HL60 cells assessed as accumulation at sub G1 phase at 2.5 uM after 24 hrs by propidium iodide-staining based FACS analysis (reference value: 2.6 %); format: functional; details: HL-60; how it was run: as §2
[15] = Cell cycle arrest in human HL60 cells assessed as accumulation at G0/G1 phase at 2.5 uM after 48 hrs by propidium iodide-staining based FACS analysis (reference value: 43.8 %); format: functional; details: HL-60; how it was run: as §2
[16] = Cell cycle arrest in human HL60 cells assessed as accumulation at S phase at 2.5 uM after 48 hrs by propidium iodide-staining based FACS analysis (reference value: 52.6 %); format: functional; details: HL-60; how it was run: as §2
[17] = Cell cycle arrest in human HL60 cells assessed as accumulation at G2/M phase at 2.5 uM after 48 hrs by propidium iodide-staining based FACS analysis (reference value: 2.2 %); format: functional; details: HL-60; how it was run: as §2
[18] = Cell cycle arrest in human HL60 cells assessed as accumulation at sub G1 phase at 2.5 uM after 48 hrs by propidium iodide-staining based FACS analysis (reference value: 1.4 %); format: functional; details: HL-60; how it was run: as §2
[19] = Cytotoxicity against human HL60 cells assessed as reduction in cell viability after 24 hrs by MTS assay; format: functional, cell-based; details: HL-60, 24 h
KB [20] = experiment: Induction of necrosis in human KB cells assessed as increase in LDH release at 7 uM after 24 to 48 hrs by fluorescence assay; format: functional, cell-based
HL-60 [21] = experiment: Antiproliferative activity against human HL60 cells at 7 uM after 24 hrs by viacount-reagent based FACS analysis
HL60 (Homo sapiens) = experiment: Effect on 24 hrs pretreated human HL60 cells assessed as reduction in endogenous GSH content at 7 uM measured for 60 mins by fluorescence assay; details: HL-60

Row | SMILES | IC50 [1] [nM] | IC50 [2] [nM] | Ratio IC50 (KB [3]) | Ratio IC50 (HL-60 [4]) | IC50 [5] [nM] | Activity (HCT-116) | Activity (MRC5) | also measured
1 | C=C(CC)C(=O)c1ccc(OCC(=O)NCCc2ccc(OP3(=O)OCCC(c4cccc(Cl)c4)O3)cc2)c(Cl)c1Cl (configuration not stated) | 700 | 900 | 3.1 | 2.4 | 2200 |  |  | 
2 | C=C(CC)C(=O)c1ccc(OCC(=O)N2CCN(c3ccc(OP(=O)(OC)OC)cc3)CC2)c(Cl)c1Cl | 170 | 800 | 17 | 3.6 | 2900 |  |  | IC50 [6]: 500 nM; IC50 [7]: 800 nM; IC50 [8]: 1100 nM; IC50 [9]: 2200 nM; IC50 [10]: 1400 nM
3 | CCC(C)C(=O)c1ccc(OCC(=O)N2CCN(c3ccc(OC)cc3)CC2)c(Cl)c1Cl (configuration not stated) |  |  |  |  |  | Active | Active | 
4 | C=C(CC)C(=O)c1ccc(OCC(=O)N2CCN(c3ccc(OP4(=O)OCCC(c5cccc(Cl)c5)O4)cc3)CC2)c(Cl)c1Cl (configuration not stated) | 400 | 900 | 21 | 8.7 | 7800 |  |  | 
5 | C=C(CC)C(=O)c1ccc(OCC(=O)N2CCN(c3ccc(OC)cc3)CC2)c(Cl)c1Cl | 400 | 800 | 9 | 4.5 | 3600 | Active | Active | 
6 | C=C(CC)C(=O)c1ccc(OCC(=O)N2CCN(c3ccc(OP(=O)(OCC)OCC)cc3)CC2)c(Cl)c1Cl | 300 | 500 | 9.3 | 5.6 | 2800 |  |  | 
7 | C=C(CC)C(=O)c1ccc(OCC(=O)NCCc2ccc(OP(=O)(OCC)OCC)c(OC)c2)c(Cl)c1Cl | 700 | 800 | 3.2 | 2.8 | 2300 |  |  | 
8 | C=C(CC)C(=O)c1ccc(OCC(=O)NCCc2ccc(OP(=O)(OCC)OCC)cc2)c(Cl)c1Cl | 800 | 1100 | 4 | 2.9 | 3200 |  |  | 
9 | C=C(CC)C(O)c1ccc(OCC(=O)NCCc2ccc(O)cc2)c(Cl)c1Cl (configuration not stated) |  |  |  |  |  | Active | Active | Activity [11]: 42.3%; Activity [12]: 50.5%; Activity [13]: 5.2%; Activity [14]: 2%; Activity [15]: 51.9%; Activity [16]: 41.5%; Activity [17]: 0.6%; Activity [18]: 6.1%
10 | C=C(CC)C(=O)c1ccc(OCC(=O)NCCc2ccc(O)c(OC)c2)c(Cl)c1Cl | 800 | 1600 | 5.6 | 2.8 | 4500 | Active | Active | IC50 [19]: 2600 nM; Activity (KB [20]): Active; Activity (HL-60 [21]): Active; GSH reduction activity (HL60 (Homo sapiens)): Active
11 | CCC(C)C(=O)c1ccc(OCC(=O)NCCc2ccc(O)cc2)c(Cl)c1Cl (configuration not stated) |  |  |  |  |  | Active | Active | Activity [11]: 42.1%; Activity [12]: 46.7%; Activity [13]: 7.9%; Activity [14]: 3.3%; Activity [15]: 51.7%; Activity [16]: 41.9%; Activity [17]: 2.2%; Activity [18]: 4.2%
12 | CCC(C)C(=O)c1ccc(OCC(=O)N2CCN(c3ccc(O)cc3)CC2)c(Cl)c1Cl (configuration not stated) |  |  |  |  |  | Active | Active | 
13 | C=C(CC)C(=O)c1ccc(OCC(=O)NCCc2ccc(OP(=O)(OC)OC)cc2)c(Cl)c1Cl | 400 | 1200 | 1.75 | 0.58 | 700 |  |  | IC50 [6]: 900 nM; IC50 [7]: 1500 nM; IC50 [8]: 800 nM; IC50 [9]: 2800 nM; IC50 [10]: 1500 nM
14 | C=C(CC)C(=O)c1ccc(OCC(=O)NCCc2ccc(OP3(=O)OCCCO3)cc2)c(Cl)c1Cl | 500 | 1200 | 6.8 | 2.8 | 3400 |  |  | 
